According to ChEMBL document CHEMBL5108057, “Development of MAO-A and 5-HT2AR Dual Inhibitors with Improved Antidepressant Activity” (J Med Chem, 2022):
pIC50: −log10 of the molar value. The source made the active and inactive calls. The calls are words filed in the database; no cut-off is given here.

Experiments:
[1] = biological target: T1, Amine oxidase [flavin-containing] A (Homo sapiens, UniProt P21397); assay: Inhibition of MAO-A (unknown origin) using p-tyramine as substrate preincubated for 15 mins followed by substrate addition and measured after 15 mins by Amplex red fluorescence based microplate reader assay
T1 sequence (P21397 whole entry): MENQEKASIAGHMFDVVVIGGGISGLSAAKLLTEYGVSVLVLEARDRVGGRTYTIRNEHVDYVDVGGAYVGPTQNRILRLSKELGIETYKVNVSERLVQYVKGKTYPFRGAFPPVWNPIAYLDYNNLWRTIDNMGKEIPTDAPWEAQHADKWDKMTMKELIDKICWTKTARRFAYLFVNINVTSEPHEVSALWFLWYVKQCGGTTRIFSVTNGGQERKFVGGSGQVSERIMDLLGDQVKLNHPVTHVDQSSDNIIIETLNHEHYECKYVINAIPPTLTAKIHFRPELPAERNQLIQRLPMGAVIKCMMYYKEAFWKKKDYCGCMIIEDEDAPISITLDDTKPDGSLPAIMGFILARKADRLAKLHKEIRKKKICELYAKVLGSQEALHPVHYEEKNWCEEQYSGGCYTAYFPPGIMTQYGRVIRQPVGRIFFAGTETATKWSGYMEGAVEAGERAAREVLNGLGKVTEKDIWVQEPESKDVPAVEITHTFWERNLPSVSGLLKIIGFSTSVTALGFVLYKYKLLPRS

[2] = test system: PC-12; assay: Neurocytoprotective activity against CORT-induced damage in rat PC-12 cells at 0.5 uM measured after 24 hrs by MTT assay; format: functional, cell-based
Outline: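 PC12 cells seeded at 5 × 10^4 cells/mL for 24 h. Medium was then replaced with compound (0.5–4.0 μM) plus 500 μM CORT (DMSO <1%) for 24 h. Viability was measured by MTT relative to the CORT model group.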

[3] = test system: Mus musculus; assay: Antidepressant activity in chronic unpredictable mild stress ICR mouse model assessed as decrease in immobility time at 10 to 20 mg/kg measured after 2 weeks by forced swimming test; format: functional, organism-based; settings: dose 10-20 mg/kg
Outline: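 ICR mice received CUMS for 4 weeks: 11 stressors given randomly twice daily, 42 days in total. OFT: 5 min session scoring distance, speed, rearing and dejection. FST/TST: 6 min, with immobility scored over the last 4 min. Sucrose preference test was also run. Mean ± SD, n = 6.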

[4] = MRT infinity in Sprague-Dawley rat at 2 mg/kg, iv measured upto 1440 mins by LC-MS/MS analysis; format: ADME, organism-based; settings: in vivo

With `O=C1c2ccccc2-c2nccc3cc(OCCCCCN4CCN(c5ccccc5F)CC4)cc1c23` the pIC50 [1] was 8.40, the Activity [2] was “Active” and the Activity [3] was “Active”. For the same compound, the MRT inf [4] was 4.19 h.
